Experimental data taken from ChEMBL document CHEMBL4257478, “Design, synthesis and evaluation of (R)-3-(7-(methyl(7H-pyrrolo[2,3-d]pyrimidin-4-yl)amino)-5-azaspiro[2.4]heptan-5-yl)-3-oxopropanenitrile as a JAK1-selective inhibitor” (Medchemcomm, 2018).

What was measured:
Homo sapiens = organism: Homo sapiens; assay: Selectivity index, ratio of IC50 for human JAK2 to IC50 for human JAK1
How it was run: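 Kinase activity assays run as a commercial service at Km ATP; IC50 values fitted from concentration-response data; ratio of JAK2 to JAK1 IC50.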

[1] = molecular target: T1, Tyrosine-protein kinase JAK1 (Homo sapiens, UniProt P23458); assay: Inhibition of human JAK1 using GEEPLYWSFPAKKK as substrate after 40 mins in presence of [gamma-33P-ATP] by scintillation counting method
T1 sequence (P23458 whole entry): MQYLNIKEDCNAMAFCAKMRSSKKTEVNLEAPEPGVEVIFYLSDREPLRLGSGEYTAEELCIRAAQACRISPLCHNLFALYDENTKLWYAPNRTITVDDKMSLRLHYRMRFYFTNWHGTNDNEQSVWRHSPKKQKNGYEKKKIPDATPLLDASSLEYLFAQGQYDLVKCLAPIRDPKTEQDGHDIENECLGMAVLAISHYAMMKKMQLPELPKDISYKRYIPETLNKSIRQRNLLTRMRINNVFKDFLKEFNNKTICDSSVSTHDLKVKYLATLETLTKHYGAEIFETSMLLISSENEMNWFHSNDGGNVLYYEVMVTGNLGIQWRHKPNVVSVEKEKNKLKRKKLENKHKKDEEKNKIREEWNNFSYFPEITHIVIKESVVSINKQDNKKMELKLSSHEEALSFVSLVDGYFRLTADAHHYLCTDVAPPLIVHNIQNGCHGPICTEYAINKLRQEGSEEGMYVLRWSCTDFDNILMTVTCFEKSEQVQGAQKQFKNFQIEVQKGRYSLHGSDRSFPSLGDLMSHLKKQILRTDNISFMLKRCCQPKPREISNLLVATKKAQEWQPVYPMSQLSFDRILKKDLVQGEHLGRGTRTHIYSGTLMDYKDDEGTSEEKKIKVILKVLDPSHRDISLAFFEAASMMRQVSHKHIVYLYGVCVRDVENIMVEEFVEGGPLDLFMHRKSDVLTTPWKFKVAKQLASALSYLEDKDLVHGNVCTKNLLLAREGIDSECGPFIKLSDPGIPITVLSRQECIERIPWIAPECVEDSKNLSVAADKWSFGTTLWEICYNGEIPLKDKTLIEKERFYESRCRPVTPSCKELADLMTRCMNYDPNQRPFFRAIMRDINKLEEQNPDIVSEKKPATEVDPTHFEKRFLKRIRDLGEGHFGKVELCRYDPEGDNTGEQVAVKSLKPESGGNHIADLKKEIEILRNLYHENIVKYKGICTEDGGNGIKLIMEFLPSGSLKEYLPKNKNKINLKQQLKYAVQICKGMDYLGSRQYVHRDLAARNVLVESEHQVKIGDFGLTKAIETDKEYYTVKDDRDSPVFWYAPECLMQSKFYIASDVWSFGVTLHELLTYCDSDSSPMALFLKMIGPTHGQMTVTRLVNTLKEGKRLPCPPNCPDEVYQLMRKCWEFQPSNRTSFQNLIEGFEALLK

[2] = molecular target: Tyrosine-protein kinase JAK2 (Homo sapiens, UniProt O60674); assay: Inhibition of human JAK2 using KTFCGTPEYLAPEVRREPRILSEEEQEMFRDFDYIADWC as substrate after 40 mins in presence of [gamma-33P-ATP] by scintillation counting method
Tyrosine-protein kinase JAK2, sequence (O60674 whole entry): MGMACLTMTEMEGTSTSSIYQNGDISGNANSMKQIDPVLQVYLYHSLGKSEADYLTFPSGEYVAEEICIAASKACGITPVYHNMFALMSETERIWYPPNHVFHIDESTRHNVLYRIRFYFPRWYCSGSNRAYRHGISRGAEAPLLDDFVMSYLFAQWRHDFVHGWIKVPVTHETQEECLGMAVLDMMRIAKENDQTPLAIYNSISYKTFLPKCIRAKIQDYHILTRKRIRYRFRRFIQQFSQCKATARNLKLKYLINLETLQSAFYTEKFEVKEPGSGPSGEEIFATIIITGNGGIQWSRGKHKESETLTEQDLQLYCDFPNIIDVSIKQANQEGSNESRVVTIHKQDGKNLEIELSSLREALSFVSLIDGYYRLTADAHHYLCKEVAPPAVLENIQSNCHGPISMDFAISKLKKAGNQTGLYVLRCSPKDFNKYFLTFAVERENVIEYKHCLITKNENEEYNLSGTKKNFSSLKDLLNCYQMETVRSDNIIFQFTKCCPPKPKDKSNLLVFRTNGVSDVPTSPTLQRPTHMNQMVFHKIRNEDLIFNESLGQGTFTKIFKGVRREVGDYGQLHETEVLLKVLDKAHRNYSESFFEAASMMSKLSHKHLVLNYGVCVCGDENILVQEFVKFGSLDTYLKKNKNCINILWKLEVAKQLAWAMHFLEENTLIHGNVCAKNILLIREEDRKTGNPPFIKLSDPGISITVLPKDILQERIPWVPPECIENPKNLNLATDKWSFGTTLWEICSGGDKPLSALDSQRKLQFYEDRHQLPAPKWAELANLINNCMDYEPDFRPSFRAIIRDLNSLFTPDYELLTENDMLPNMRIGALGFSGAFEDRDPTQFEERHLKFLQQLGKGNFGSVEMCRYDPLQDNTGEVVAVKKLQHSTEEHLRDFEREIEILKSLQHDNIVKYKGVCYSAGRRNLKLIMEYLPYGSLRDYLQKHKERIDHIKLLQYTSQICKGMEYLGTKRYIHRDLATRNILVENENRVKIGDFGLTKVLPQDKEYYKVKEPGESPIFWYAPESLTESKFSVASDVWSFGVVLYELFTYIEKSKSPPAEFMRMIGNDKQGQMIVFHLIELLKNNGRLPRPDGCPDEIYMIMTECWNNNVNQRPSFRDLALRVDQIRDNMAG

[3] = molecular target: T1, Tyrosine-protein kinase JAK1; assay: Inhibition of human JAK1 at 1 uM using GEEPLYWSFPAKKK as substrate after 40 mins in presence of [gamma-33P-ATP] by scintillation counting method relative to control

Row | Ratio IC50 (Homo sapiens) | IC50 [1] [nM] | IC50 [2] [nM] | inhibition [3] [%] | Structure (SMILES)
1 | 18 | 26 | 470 | – | CN(c1ncnc2[nH]ccc12)[C@H]1CN(S(=O)(=O)c2ccccc2[N+](=O)[O-])CC12CC2
2 | 7.5 | 13 | 97 | – | CN(c1ncnc2[nH]ccc12)[C@H]1CN(S(=O)(=O)c2ccccc2F)CC12CC2
3 | 15 | 85 | 1300 | – | Cc1ccc(NC(=O)N2C[C@H](N(C)c3ncnc4[nH]ccc34)C3(CC3)C2)cc1Cl
4 | 74 | 100 | 7400 | – | CN(c1ncnc2[nH]ccc12)[C@H]1CN(C(=O)c2cccc(C#N)c2)CC12CC2
5 | – | – | – | 54 | N#CCC(=O)N1C[C@H]2CCCN(c3ncnc4[nH]ccc34)[C@H]2C1
6 | 5.5 | 12 | 66 | – | Cc1cccc(S(=O)(=O)N2C[C@H](N(C)c3ncnc4[nH]ccc34)C3(CC3)C2)c1
7 | 19 | 670 | 13000 | – | CNC(=O)CC(=O)N1C[C@H](N(C)c2ncnc3[nH]ccc23)C2(CC2)C1
8 | 3 | 2.8 | 8.4 | – | CN(c1ncnc2[nH]ccc12)[C@H]1CN(S(=O)(=O)c2cccc(F)c2)CC12CC2
9 | 7.1 | 170 | 1200 | – | CN(c1ncnc2[nH]ccc12)[C@H]1CN(C(=O)C2CC2)CC12CC2
10 | 39 | 120 | 4700 | – | CN(c1ncnc2[nH]ccc12)[C@H]1CN(C(=O)Nc2ccc(Cl)cc2Cl)CC12CC2
11 | 37 | 75 | 2800 | – | CCCCNC(=O)N1C[C@H](N(C)c2ncnc3[nH]ccc23)C2(CC2)C1
12 | 8.8 | 17 | 150 | – | CN(c1ncnc2[nH]ccc12)[C@H]1CN(S(=O)(=O)c2ccc3ccccc3c2)CC12CC2
13 | 110 | 9.8 | 1100 | – | CN(c1ncnc2[nH]ccc12)[C@H]1CN(S(=O)(=O)c2ccc(C#N)cc2)CC12CC2
14 | 52 | 54 | 2800 | – | CN(c1ncnc2[nH]ccc12)[C@H]1CN(C(=O)Nc2cc(Cl)ccc2Cl)CC12CC2
15 | 9.6 | 50 | 480 | – | CN(c1ncnc2[nH]ccc12)[C@H]1CN(S(=O)(=O)c2ccccc2C#N)CC12CC2
16 | 12 | 21 | 250 | – | CN(c1ncnc2[nH]ccc12)[C@H]1CN(C(=O)CN=[N+]=[N-])CC12CC2
17 | 5.7 | 9 | 51 | – | CN(c1ncnc2[nH]ccc12)[C@H]1CN(S(=O)(=O)c2ccccc2)CC12CC2
18 | 26 | 420 | 11000 | – | CN(c1ncnc2[nH]ccc12)[C@H]1CN(C(=O)c2cccc(C(F)(F)F)c2)CC12CC2
19 | 33 | 40 | 1300 | – | CN(c1ncnc2[nH]ccc12)[C@H]1CN(C(=O)Nc2ccc(Cl)c(Cl)c2)CC12CC2
20 | 19 | 9.3 | 180 | – | COc1ccc(S(=O)(=O)N2C[C@H](N(C)c3ncnc4[nH]ccc34)C3(CC3)C2)cc1
21 | 6.5 | 20 | 130 | – | CC(C)S(=O)(=O)N1C[C@H](N(C)c2ncnc3[nH]ccc23)C2(CC2)C1
22 | 18 | 53 | 930 | – | CN(c1ncnc2[nH]ccc12)[C@H]1CN(C(=O)c2ccco2)CC12CC2
23 | 4.8 | 6.3 | 30 | – | CN(c1ncnc2[nH]ccc12)[C@H]1CN(S(=O)(=O)c2ccc([N+](=O)[O-])cc2)CC12CC2
24 | 18 | 74 | 1300 | – | CN(c1ncnc2[nH]ccc12)[C@H]1CN(C(=O)Nc2cccc(Cl)c2Cl)CC12CC2
25 | 35 | 34 | 1200 | – | CC(C)COC(=O)N1C[C@H](N(C)c2ncnc3[nH]ccc23)C2(CC2)C1
26 | 14 | 77 | 1100 | – | CC(C)CC(=O)N1C[C@H](N(C)c2ncnc3[nH]ccc23)C2(CC2)C1

Row | Ratio IC50 (Homo sapiens) | IC50 [1] [nM] | IC50 [2] [nM] | inhibition [3] [%] | Structure (SMILES)
27 | 64 | 69 | 4400 | – | CN(c1ncnc2[nH]ccc12)[C@H]1CN(C(=O)NC2CCCCC2)CC12CC2
28 | 820 | 120 | 98000 | – | CN(c1ncnc2[nH]ccc12)[C@H]1CN(Cc2ccccc2)CC12CC2
29 | 5.2 | 6.9 | 36 | – | CCCS(=O)(=O)N1C[C@H](N(C)c2ncnc3[nH]ccc23)C2(CC2)C1
30 | 3.9 | 1.4 | 5.5 | – | CN(c1ncnc2[nH]ccc12)[C@H]1CN(S(=O)(=O)c2cccc([N+](=O)[O-])c2)CC12CC2
31 | – | – | – | 95 | CN(c1ncnc2[nH]ccc12)C1CN(C(=O)CC#N)CC12CC2 (racemic)
32 | 35 | 12 | 420 | – | CN(c1ncnc2[nH]ccc12)[C@H]1CN(C(=O)Nc2ccccc2)CC12CC2
33 | 5.3 | 9.4 | 50 | – | CN(c1ncnc2[nH]ccc12)[C@H]1CN(S(=O)(=O)c2ccc(F)cc2)CC12CC2
34 | 10 | 15 | 150 | – | CN(c1ncnc2[nH]ccc12)[C@H]1CN(S(=O)(=O)N2CCCCC2)CC12CC2
35 | 16 | 170 | 2800 | – | CC(C)C(=O)N1C[C@H](N(C)c2ncnc3[nH]ccc23)C2(CC2)C1
36 | 43 | 23 | 1000 | – | CN(c1ncnc2[nH]ccc12)[C@H]1CN(C(=O)Nc2ccc(F)cc2)CC12CC2
37 | 31 | 520 | 16000 | – | CC(=O)NCC(=O)N1C[C@H](N(C)c2ncnc3[nH]ccc23)C2(CC2)C1
38 | 42 | 150 | 6300 | – | CN(c1ncnc2[nH]ccc12)[C@H]1CN(C(=O)c2ccccc2)CC12CC2
39 | 8 | 20 | 160 | – | CN(c1ncnc2[nH]ccc12)[C@H]1CN(C(=S)CC#N)CC12CC2
40 | – | – | – | 30 | N#CCC(=O)N1CCCC(COc2ncnc3[nH]ccc23)C1 (stereo not given)
41 | 88 | 16 | 1400 | – | CN(c1ncnc2[nH]ccc12)[C@H]1CN(S(=O)(=O)c2ccc(C(F)(F)F)cc2)CC12CC2
42 | 24 | 190 | 4500 | – | CN(c1ncnc2[nH]ccc12)[C@H]1CN(C(=O)c2ccc(C#N)cc2)CC12CC2
43 | – | – | – | 35 | N#CCC(=O)N1CCC(Oc2ncnc3[nH]ccc23)CC1
44 | 18 | 500 | 9100 | – | CN(c1ncnc2[nH]ccc12)[C@H]1CN(C(=O)c2ccccc2C(F)(F)F)CC12CC2
45 | 49 | 160 | 7800 | – | CN(c1ncnc2[nH]ccc12)[C@H]1CN(C(=O)c2cccnc2)CC12CC2
46 | 8.4 | 31 | 260 | – | CN(c1ncnc2[nH]ccc12)[C@H]1CN(S(=O)(=O)N2CCOCC2)CC12CC2
47 | – | – | – | 49 | CN(c1ncnc2[nH]ccc12)C1CCN(C(=O)CC#N)CC1
48 | 46 | 140 | 6500 | – | CN(c1ncnc2[nH]ccc12)[C@H]1CN(C(=O)c2ccncc2)CC12CC2
49 | 14 | 180 | 2500 | – | CC(=O)N1CCC(C(=O)N2C[C@H](N(C)c3ncnc4[nH]ccc34)C3(CC3)C2)CC1
50 | 23 | 470 | 11000 | – | CN(c1ncnc2[nH]ccc12)[C@H]1CN(C(=S)Nc2cc(C(F)(F)F)cc(C(F)(F)F)c2)CC12CC2
51 | 6.1 | 1500 | 9100 | – | CN(c1ncnc2[nH]ccc12)[C@H]1CN(C(=O)Nc2ccccc2-c2ccccc2)CC12CC2
52 | – | – | – | 99 | CN(c1ncnc2[nH]ccc12)[C@@H]1CCCN(C(=O)CC#N)C1

Row | Structure (SMILES) | Ratio IC50 (Homo sapiens) | IC50 [1] [nM] | IC50 [2] [nM] | inhibition [3] [%]
53 | CCN1C[C@H](N(C)c2ncnc3[nH]ccc23)C2(CC2)C1 | 21 | 1400 | 30000 | –
54 | CCCCN1C[C@H](N(C)c2ncnc3[nH]ccc23)C2(CC2)C1 | 65 | 230 | 15000 | –
